Source: PubChem (several laboratories)
CDK5 inh – inhibitors of human CDK5/p35 kinase; Q00535+Q15078; Recombinant CDK5/p35, ADP-Glo luminescence, 60 min; inhibition, % at 10 µM; 330,000 compounds, 0.01% hits; AID 488839;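 active means highest replicate inhibition of at least 50% and at least 75% of replicates reaching 50%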;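 further: plate controls were DMSO neutral control for no effect and GW8510 at 10 µM for full effect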
Target sequence (Q00535 whole entry, looked up): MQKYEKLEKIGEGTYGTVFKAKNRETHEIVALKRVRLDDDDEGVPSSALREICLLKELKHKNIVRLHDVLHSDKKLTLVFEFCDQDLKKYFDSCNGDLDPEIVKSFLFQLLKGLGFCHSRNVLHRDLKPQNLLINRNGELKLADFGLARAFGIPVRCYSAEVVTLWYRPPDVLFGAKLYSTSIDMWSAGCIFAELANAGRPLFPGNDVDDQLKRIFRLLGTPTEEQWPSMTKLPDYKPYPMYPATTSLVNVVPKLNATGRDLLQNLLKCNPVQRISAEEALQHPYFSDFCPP
Target sequence (Q15078 whole entry, looked up): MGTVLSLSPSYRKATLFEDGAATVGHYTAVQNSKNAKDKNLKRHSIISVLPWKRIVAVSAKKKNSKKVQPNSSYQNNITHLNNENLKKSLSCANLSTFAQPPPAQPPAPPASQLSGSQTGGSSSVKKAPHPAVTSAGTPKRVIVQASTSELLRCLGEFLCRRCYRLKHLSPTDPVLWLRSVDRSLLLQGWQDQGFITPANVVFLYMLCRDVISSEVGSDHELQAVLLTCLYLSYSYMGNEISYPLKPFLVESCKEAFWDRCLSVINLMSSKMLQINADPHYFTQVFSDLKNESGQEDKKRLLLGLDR
PvdQ acylase – P. aeruginosa PvdQ acylase inhibition; purified PvdQ acylase, fluorescence plate reader; inhibition, % at 10 µM; 340,000 compounds, 0.063% hits; AID 488965; in the data active means inhibition above about 30%, passing the limit was not always enough;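 further: 0% = vehicle neutral wells and 100% = reference inhibitor wells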
Tb MetRS inh – Trypanosoma brucei MetRS inhibition; purified T. brucei MetRS, ATP depletion, Kinase-Glo luminescence; inhibition, % at 11.9 µM; 360,000 compounds, 0.4% hits; AID 624268;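 active means inhibition above a per-plate cutoff of the control wells' mean inhibition plus 3 SD, cut at about 5.5% in these data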;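 further: 0% = DMSO wells median and 100% = median of wells with control inhibitor compound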
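Dosing: 11.9 µM single point; system: parasite MetRS enzyme; technique: luminescence of leftover ATP; times: 15 min enzyme-compound preincubation, 2 h reaction, 10 min detection, 25 °C; replicates: each compound tested once; read-out basis: percent inhibition relative to median high and low control wells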
CAL PDZ FP-1 – blocks peptide binding to human CAL PDZ domain; inhibition, % at 20 µM; purified CAL PDZ, TMR-peptide fluorescence polarization, 1 h; 330,000 compounds, 0.02% hits; Q9HD26; AID 504414;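 active means highest replicate inhibition of at least 40%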;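 further: plate controls were DMSO neutral control wells for no effect and unlabeled competitor peptide control wells for full effect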
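Material: tagged CAL PDZ domain; buffer or medium: 25 mM sodium phosphate pH 7.4, 150 mM NaCl, TCEP, IgG, Thesit; compound dosing: single point, 20 µM; schedule: 1 h incubation at room temperature before polarization reading; measured by: FP readout, S and P plane fluorescence; read-out basis: percent inhibition from loss of millipolarization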
Dyrk1A ADPGlo – blocks rat Dyrk1A kinase activity | ADP-Glo luminescence, NFATc1 peptide | inhibition, % at 12.5 µM | AID 504441 | 310,000 compounds, 0.43% hits | Q63470; in the data active means inhibition above about 50%;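 further: plate controls were vehicle with enzyme for no effect and no enzyme for full effect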
CAL PDZ FP-2 – CAL PDZ (human) peptide binding inhibition | Q9HD26 | purified CAL PDZ, TMR-peptide fluorescence polarization, 1 h | inhibition, % at 24.9 µM | 300,000 compounds, 0.92% hits | AID 602252;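 active means mean inhibition of at least 30% with at least half of replicates also reaching 30%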;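 further: 0% = DMSO neutral control and 100% = excess unlabeled competitor peptide PRC23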
The depositor's hits bear a star. Rows were chosen to be rich in hits. Some 1.4% of all compounds tested hit in one or more screens of this group.

Screening Cc1ccc(S(=O)(=O)N2CCCCC2)cc1NC(=O)C1CC1 returned CDK5 inh 3.6, PvdQ acylase 7.9, Tb MetRS inh -0.3, CAL PDZ FP-1 -0.7, Dyrk1A ADPGlo 1.8 and CAL PDZ FP-2 -4.4.
CC(C)(C)c1ccc(C(=O)NCCC(=O)NNC(=O)COc2ccc(F)cc2)cc1 was read as CDK5 inh -0.1, PvdQ acylase -18.8, Tb MetRS inh -0.2, CAL PDZ FP-1 0.2, Dyrk1A ADPGlo 1.5 and CAL PDZ FP-2 33.0*.
Cn1cc(CN2CCC(C(=O)NC(c3ccc(-c4ccccc4)cc3)c3cnccn3)CC2)c2ccccc21 (stereo unspecified) was read as Tb MetRS inh -0.1.
For CCCN(CC(=O)Nc1ccccc1C)C(=O)COc1c(C)cccc1C the results were CDK5 inh 0.9, PvdQ acylase -18.2, Tb MetRS inh -0.2, CAL PDZ FP-1 0.0 and CAL PDZ FP-2 44.7*.
For O=C(NCc1ccc(F)cc1)c1c2c(nc3ccccc13)CCN(Cc1ccccc1)C2 the results were CDK5 inh -1.7, PvdQ acylase -8.1, Tb MetRS inh -1.0, CAL PDZ FP-1 -1.6, Dyrk1A ADPGlo 4.5 and CAL PDZ FP-2 57.4*.
`O=C(CS(=O)(=O)c1ccccc1)c1cc2cc(F)ccc2oc1=O` gave CDK5 inh 1.6, PvdQ acylase -15.2, Tb MetRS inh -0.3, CAL PDZ FP-1 -1.0, Dyrk1A ADPGlo 6.9 and CAL PDZ FP-2 78.8*.
`Cc1ccc2nc(SCC(=O)NC3CCCc4ccccc43)[nH]c2c1` (stereo unspecified) gave CDK5 inh -1.8, PvdQ acylase -12.2, Tb MetRS inh 0.5, CAL PDZ FP-1 -1.3, Dyrk1A ADPGlo -5.3 and CAL PDZ FP-2 83.5*.
O=C(CC1CC2CCC1C2)N1CCN(S(=O)(=O)c2ccc(C(F)(F)F)cc2)CC1 (stereo unspecified) was read as Tb MetRS inh 0.1.
For COC(=O)Cc1ccc(OC2(C)CCN(Cc3ccccc3OC(F)F)C2)cc1 (stereo unspecified) the results were Tb MetRS inh -0.4.
`N#CC1=C(N)Oc2n[nH]c(-c3cccnc3)c2C1c1ccc([N+](=O)[O-])o1` (stereo unspecified) gave CDK5 inh 1.2, PvdQ acylase -20.6, Tb MetRS inh -0.1, CAL PDZ FP-1 -5.4, Dyrk1A ADPGlo 4.8 and CAL PDZ FP-2 51.3*.
`Oc1cc(O)cc(/C=C/c2ccc(O)c(O)c2)c1` gave CDK5 inh 21.9, PvdQ acylase 4.3, Tb MetRS inh -0.8, CAL PDZ FP-1 1.9, Dyrk1A ADPGlo 69.2* and CAL PDZ FP-2 1.3.
Screening O=[N+]([O-])c1ccc(Sc2ccccc2Cl)nc1 returned CDK5 inh -0.6, PvdQ acylase 64.5*, Tb MetRS inh 0.0, CAL PDZ FP-1 -0.8, Dyrk1A ADPGlo 7.2 and CAL PDZ FP-2 1.1.
O=[N+]([O-])c1nccn1C1C=CC(O)C(CO)O1 (stereo unspecified) was read as Tb MetRS inh -0.5.
For Fc1ccc(NC(=S)Nc2cccnc2)cc1 the results were CDK5 inh -1.1, PvdQ acylase 17.8, Tb MetRS inh -1.0, CAL PDZ FP-1 -8.4, Dyrk1A ADPGlo -52.0 and CAL PDZ FP-2 -1.8.
O=C(NCCC1=CCCCC1)C1CCC(=O)N(Cc2cccc(C(F)(F)F)c2)C1 (stereo unspecified) was read as CDK5 inh -1.3, PvdQ acylase -9.1, Tb MetRS inh -0.3, CAL PDZ FP-1 -0.4, Dyrk1A ADPGlo -6.0 and CAL PDZ FP-2 36.1*.
For O=C1c2cc(O)cc(O)c2C(=O)c2c1cc(O)c([C@@H](CO)CCO)c2O the results were CDK5 inh 1.6, PvdQ acylase 0.5, Tb MetRS inh 0.8, CAL PDZ FP-1 2.1, Dyrk1A ADPGlo 24.0 and CAL PDZ FP-2 4.3.
Screening COCCCn1c(Cc2csc(Nc3ccccc3)n2)nnc1SCC(N)=O returned CDK5 inh 1.8, PvdQ acylase -5.0, Tb MetRS inh 0.0, CAL PDZ FP-1 -2.1 and Dyrk1A ADPGlo 1.0.
`COc1cccc(NC(=O)CSc2nn3c(=O)c(C)nnc3s2)c1` gave CDK5 inh -1.7, PvdQ acylase -7.9, Tb MetRS inh -0.1, CAL PDZ FP-1 -1.9, Dyrk1A ADPGlo -2.1 and CAL PDZ FP-2 -1.7.
For CC(C)CC1NC(=O)N(CC(=O)N(C)C2CCCCC2)C1=O (stereo unspecified) the results were CDK5 inh -1.1, PvdQ acylase -15.7, Tb MetRS inh 0.5, CAL PDZ FP-1 0.3, Dyrk1A ADPGlo -5.2 and CAL PDZ FP-2 108.2*.
C/C=C/c1ccc(O)c(OC)c1 was read as CDK5 inh 0.3, PvdQ acylase -6.6, Tb MetRS inh -0.1, CAL PDZ FP-1 -0.1, Dyrk1A ADPGlo 2.0 and CAL PDZ FP-2 4.1.
For CN1OC[C@@H]2CN(Cc3cc(Cl)cc(Cl)c3)[C@H](c3cccc(-c4ccc(C#N)cc4)c3)C[C@@H]21 the results were Tb MetRS inh -1.4.
CCCn1cnc2c(SCCc3ccccc3)nc(N)nc21 was read as CDK5 inh -0.5, PvdQ acylase -7.9, Tb MetRS inh -0.2, Dyrk1A ADPGlo -0.8 and CAL PDZ FP-2 53.9*.
CCCCc1ncc(CN2CCC(n3nccc3NC(=O)c3ccccc3OC)CC2)[nH]1 was read as CDK5 inh -0.3, PvdQ acylase -18.5, Tb MetRS inh 0.3, CAL PDZ FP-1 0.0, Dyrk1A ADPGlo -2.5 and CAL PDZ FP-2 111.2*.
For O=C(Nc1ccc(Cl)cc1)c1ccc(-n2cccn2)c([N+](=O)[O-])c1 the results were CDK5 inh -0.2, PvdQ acylase -1.6, Tb MetRS inh 1.8, CAL PDZ FP-1 0.2, Dyrk1A ADPGlo -7.9 and CAL PDZ FP-2 -6.2.
For CCC(CC)C(=O)N(C)c1c(C)nc2c(OCCOc3ccc(F)cc3)cccn12 the results were Tb MetRS inh 0.4.
For Cc1c(N2CCCCC2)[nH]c2ccccc12 the results were Tb MetRS inh -0.3.
For Cc1ccc2c(CN3CCCc4ccccc43)cc(=O)oc2c1C the results were CDK5 inh 0.2, PvdQ acylase -7.0, Tb MetRS inh -0.1, Dyrk1A ADPGlo 10.0 and CAL PDZ FP-2 49.0*.
CO[C@@H]1CN(C)C(=O)c2ccc(NS(=O)(=O)c3c(C)noc3C)cc2OC[C@@H](C)NC[C@@H]1C was read as Tb MetRS inh 0.3.
Cc1cc2nc(-c3ccc(F)cc3)c(Cc3cccc(Cl)c3)n2c(C)c1Br was read as Tb MetRS inh -0.9.
